≈ marks a conversion by molar mass, not a printed value.

The test system of one data set is Hepatitis C virus. The experiment in a line: Antiviral activity against HCV 1a infected in human HuH7 cells assessed as reduction of viral RNA level at 20 ug/ml […] by QRT-PCR analysis. It is filed as functional, Hepacivirus hominis. Conditions: subtype 1a, Huh-7.
For data set [1], the system named is Hepatitis B virus. The experiment in a line: Antiviral activity against HBV infected in human HepG2(2.2.15) cells assessed as inhibition of viral replication at 10 ug/ml […] relative to control. Format: functional. The following applies: HepG2 2.2.15, 48 h.
The subject of data set [2] is Duck hepatitis B virus. Kind of data set: Antiviral activity against DHBV infected in duck hepatocytes assessed as inhibition of viral DNA replication at 10 ug/ml after 15 days relative to control. The following applies: Hepatocyte, 360 h.
Data set [3] is described as follows: Cytotoxicity against human HuH7 cells after 2 days by XTT assay. Format: cell-based, Huh-7. In a few lines:
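Huh-7 cells seeded at 1 × 10⁵ cells/well, allowed to attach 6–8 h, then medium replaced with compound at 200, 100, 50, 10 and 1 µg/mL; DMSO control. Incubated 2 days at 37 °C, XTT reagent added for 4 h at 37 °C, absorbance read at 450–500 nm; CC50 reported.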

The subject of data set [4] is Hepatitis B virus. Kind of data set: Antiviral activity against HBV infected in human HepG2(2.2.15) cells assessed as inhibition of viral replication after 2 days. It is filed as functional, organism-based. The following applies: HepG2 2.2.15, 48 h.
In data set [5] the test system is Duck hepatitis B virus. The experiment in a line: Antiviral activity against DHBV infected in duck hepatocytes assessed as inhibition of viral DNA replication after 15 days. The following applies: Hepatocyte, 360 h.
The subject of data set [6] is Duck hepatitis B virus. The experiment in a line: Antiviral activity against DHBV infected in duck hepatocytes assessed as inhibition of viral DNA replication at 0.5 to 1 ug/ml after 15 days relative to control.
Data set [7] concerns Hepatitis B virus. Kind of data set: Antiviral activity against HBV infected in human HepG2(2.2.15) cells assessed as inhibition of viral replication at 0.5 to 1 ug/ml […] relative to control. Format: functional.
In data set [8] the test system is Duck hepatitis B virus. Kind of data set: Antiviral activity against DHBV infected in duck hepatocytes assessed as inhibition of viral DNA replication at 1 ug/ml after 15 days relative to control. Conditions: Hepatocyte, 360 h.
Data set [9] concerns Hepatitis B virus. The experiment in a line: Antiviral activity against HBV infected in human HepG2(2.2.15) cells assessed as inhibition of viral replication at 5 ug/ml […] relative to control. It is filed as functional. Conditions: HepG2 2.2.15, 48 h.
In data set [10] the test system is Duck hepatitis B virus. Kind of data set: Antiviral activity against DHBV infected in duck hepatocytes assessed as inhibition of viral DNA replication at 5 ug/ml after 15 days relative to control. The following applies: Hepatocyte, 360 h.

Regarding `O=c1[nH]c(=O)n([C@H]2C[C@H](F)[C@@H](CO)O2)cc1F`, the inhibition at 20 µg/mL with Hepatitis C virus worked out at 28%. Further, the inhibition at 10 µg/mL in the data set on Hepatitis B virus [1] and in the data set on Duck hepatitis B virus [2] was 0% each time. This compound came in with a CC50 at 48 h in data set [3] of over 100 µg/mL.
As to `CCc1cn([C@H]2C[C@H](F)[C@@H](CO)O2)c(=O)[nH]c1=O`, the inhibition at 20 µg/mL with Hepatitis C virus was determined as 0%. For the same compound, the inhibition at 10 µg/mL in the data set with Hepatitis B virus [1] and with Duck hepatitis B virus [2] was 0% in each case. In addition, the CC50 at 48 h in [3] is over 200 µg/mL.
`Cc1cn([C@@H]2O[C@H](CO)[C@@H](F)[C@H]2F)c(=O)[nH]c1=O`: the inhibition at 20 µg/mL with Hepatitis C virus was 0%. In addition, the inhibition at 10 µg/mL with Hepatitis B virus [1] and with Duck hepatitis B virus [2] was 0% each time. For the same compound, the 50% cytotoxic concentration (CC50) at 48 h in data set [3] was over 100 µg/mL.
In the case of `O=c1[nH]c(=O)n([C@H]2C[C@@H](Cl)[C@@H](CO)O2)cc1F`, the EC50 in the data set on Hepatitis B virus [4] and with Duck hepatitis B virus [5] was 10 µg/mL (≈ 37.8 µM) each time. Further, in the data set on Hepatitis C virus, the inhibition at 20 µg/mL came out at 30%. In addition, the inhibition at 10 µg/mL in the data set on Hepatitis B virus [1] and with Duck hepatitis B virus [2] was 50% throughout. Moreover, the CC50 at 48 h in data set [3] was over 200 µg/mL.
For the compound `Nc1ccn([C@@H]2CS[C@H](CO)O2)c(=O)n1` [LAMIVUDINE], the EC50 in the data set with Duck hepatitis B virus [5] came out at 0.05 µg/mL (≈ 0.218 µM). The entries for the “inhibition (INH)” value with Duck hepatitis B virus [6] and in the data set on Hepatitis B virus [7] were 96% and 88%, respectively.
Regarding `O=c1ccn([C@@H]2O[C@H](CO)[C@@H](F)[C@H]2F)c(=O)[nH]1`, the inhibition at 20 µg/mL in the data set on Hepatitis C virus worked out at 0%. Further, the inhibition at 10 µg/mL in the data set on Hepatitis B virus [1] and with Duck hepatitis B virus [2] was 0% in each case. The compound further had a cytotoxic concentration (CC50) at 48 h in data set [3] of over 200 µg/mL.
Turning to `O=c1[nH]c(=O)n([C@H]2C[C@H](F)[C@@H](CO)O2)cc1CO`, the values for the EC50 with Hepatitis B virus [4] and with Duck hepatitis B virus [5] were 5 µg/mL (≈ 19.2 µM) and 1 µg/mL (≈ 3.84 µM), respectively. For the same compound, the inhibition at 1 µg/mL in the data set on Duck hepatitis B virus [8] turned out to be 50%. Besides, in the data set on Hepatitis B virus [9], the inhibition at 5 µg/mL was determined as 50%. In the data set with Hepatitis C virus, the inhibition at 20 µg/mL came out at 30%. Besides, the inhibition at 10 µg/mL stood at 58% in the data set with Hepatitis B virus [1] and 75% in the data set on Duck hepatitis B virus [2]. The 50% cytotoxic concentration (CC50) at 48 h in data set [3] was over 200 µg/mL.
Regarding `O=c1[nH]c(=O)n([C@H]2C[C@H](F)[C@@H](CO)O2)cc1I`, the 50% effective concentration (EC50) in the data set with Hepatitis B virus [4] and with Duck hepatitis B virus [5] was 5 µg/mL (≈ 14 µM) each time. In addition, the inhibition at 5 µg/mL in the data set with Hepatitis B virus [9] and in the data set on Duck hepatitis B virus [10] was 50% in each case. Besides, the inhibition at 20 µg/mL in the data set on Hepatitis C virus was determined as 40%. For the same compound, the inhibition at 10 µg/mL in the data set with Hepatitis B virus [1] came out at 60%; in the data set on Duck hepatitis B virus [2], 63%. In data set [3], the CC50 at 48 h is under 100 µg/mL.
Consider `O=c1[nH]c(=O)n([C@H]2C[C@H](Cl)[C@@H](CO)O2)cc1F`, for which the inhibition at 20 µg/mL in the data set on Hepatitis C virus amounted to 0%. The inhibition at 10 µg/mL in the data set on Hepatitis B virus [1] and with Duck hepatitis B virus [2] was 0% in each case. In data set [3], this compound registered a CC50 at 48 h of over 200 µg/mL.
`O=c1[nH]c(=S)ccn1[C@H]1C[C@H](F)[C@@H](CO)O1`: the inhibition at 20 µg/mL in the data set on Hepatitis C virus was 0%. The inhibition at 10 µg/mL in the data set on Hepatitis B virus [1] was 20%; in the data set on Duck hepatitis B virus [2] it was 25%. For the same compound, the CC50 at 48 h in data set [3] is over 100 µg/mL.
In the case of `O=c1[nH]c(=O)n([C@H]2C[C@H](F)[C@@H](CO)O2)cc1O`, the inhibition at 20 µg/mL with Hepatitis C virus amounted to 0%. Besides, the inhibition at 10 µg/mL in the data set with Hepatitis B virus [1] and with Duck hepatitis B virus [2] was 0% each time. In data set [3], this compound displayed a half-maximal cytotoxic concentration (CC50) at 48 h of over 100 µg/mL.
For the compound `O=c1[nH]c(=S)c(F)cn1[C@H]1C[C@H](F)[C@@H](CO)O1`, the inhibition at 20 µg/mL in the data set with Hepatitis C virus is 0%. Further, the inhibition at 10 µg/mL with Hepatitis B virus [1] and with Duck hepatitis B virus [2] was 0% in each case. In data set [3], the CC50 at 48 h was over 100 µg/mL.
`O=c1[nH]c(=O)n([C@H]2C[C@H](F)[C@@H](CO)O2)cc1C(F)(F)F`: in the data set with Hepatitis C virus, the inhibition at 20 µg/mL turned out to be 25%. The inhibition at 10 µg/mL with Hepatitis B virus [1] and in the data set with Duck hepatitis B virus [2] was 20% in each case. In data set [3], the cytotoxic concentration (CC50) at 48 h was over 100 µg/mL.
With `NC(=O)c1ncn([C@@H]2O[C@H](CO)[C@@H](O)[C@H]2O)n1` [RIBAVIRIN], the inhibition at 20 µg/mL in the data set on Hepatitis C virus was found to be 50%.
As to `Cc1cn([C@H]2C[C@H](Cl)[C@@H](CO)O2)c(=O)[nH]c1=O`, the EC50 with Hepatitis B virus [4] and in the data set on Duck hepatitis B virus [5] was 10 µg/mL (≈ 38.4 µM) in each case. Further, in the data set with Hepatitis C virus, the inhibition at 20 µg/mL was 0%. Moreover, the inhibition at 10 µg/mL in the data set with Hepatitis B virus [1] came out at 56%; in the data set with Duck hepatitis B virus [2], 55%. The CC50 at 48 h in data set [3] is over 200 µg/mL.

(Values after ChEMBL document CHEMBL1268901, “Synthesis and in vitro antiviral activities of 3'-fluoro (or chloro) and 2',3'-difluoro 2',3'-dideoxynucleoside analogs against hepatitis B and C viruses” (Bioorg Med Chem, 2010).)
